Experimental data published in the RNAGym collection of RNA variant scans (doi:10.1126/science.aae0568).
Fewer inactive variants are shown than the library holds.

B1: tRNA (parent)
chain: GUUCCGUUGGCGUAAUGGUAACGCGUCUCCCUCCUAAGGAGAAGACUGCGGGUUCGAGUCCCGUACGGAACG

Variants of: B1
Experiment: yeast fitness relative to wild type (ratio to wild type); higher = fitter; tRNA-Arg(CCU), competitive growth, 37 C, YPD
Procedure, shortened: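 Amplicons of the tRNA-Arg(CCU) gene were sequenced, 100-nucleotide paired-end, from the start population and from each end population of a pooled yeast competition. The competition, in six parallel replicates, lasted 24 hours in YPD at 37°C. Fitness relative to wild type was calculated from changes in genotype frequencies. Genotypes had to have ≥ 100 starting reads, and estimates < 0.5 were set to 0.5.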
For GUUCUGUUGGCGUAUUGGUAACGCGUCUCCCUCCCAAGGAGAAGCCUGCGGGUUCGAGUCCCGUACGGAACG, the yeast fitness was no more than 0.5.
Work on GUUCCGUUGGUGUAAUGGUAACGCGUCUGCUUCGUAAGGAGAAGACUGCGGGUUCGAGUCCCGUACGGACCG yielded a yeast fitness of 0.534.
For GUUCCGUUGGCGUUAUGGUAACGCGUCUCCCUCCUAAGGAGAAGACUGUGGAUUCGAGUCCCGUACGGAACG, the yeast fitness was no more than 0.5.
In the case of GUUCCGUUGGCGUAAUGGUAACGCGUCUCCCUCCUAAAGCGAAGACUGCGGGUUCAAGUUGCGUACUGAACG, the yeast fitness is reported as no more than 0.5.
With GUUCCGUUGGCGUAAUGGUAACGCGUCUCCUUCCUAAGGAGAAGACUGUGGGUUCGAGUCGCGUACGGAACG the yeast fitness was 0.638.
In the case of GUUCCGUUGACGUAAUGGUAACGCGUCUUCCUCCUAAGGAGAACACUGCGGGUUCGAGUCCCGUACGGAACG, the yeast fitness is reported as no more than 0.5.
Variant GUUCGGUUGCCGUAAUGGUAACGCGUCUACCACCUAAGGAGAAGAGUGCGGGUUCGCGUCCCGUACGGAACG has a yeast fitness of no more than 0.5.
GUUCAGUUGGCGUAAUGGUAAAGAGCCUCCCUCCUAAGGAGAAGACUGCGGGUUCGAGUCCCGUACGGAACG gave a yeast fitness of no more than 0.5.
Work on GUUCCGUUGGCGUCAUGAUAACGCGUCUCCCUCCUAAGGAGAAGACUGCGGGUUCGAGUCCCGUACGGAACG yielded a yeast fitness of 0.59.
Variant GUUCCGUUGGCGUAAUGGUAACGCGUCUCCCCCCUAAGGAGUACACUGCGGGUACGAGUCCCGUACGGAACG has a yeast fitness of no more than 0.5.
In the case of GUCCCGUUGGCGUAUUGGUAACGCGUCUCCCUCUUAAGGAGAGGACUGCGGGUCCGAGUCCCGUACGGAACG, the yeast fitness is reported as no more than 0.5.
Variant GUUCCGUCGGCGUAAUGGUAACACGUCUUCCUCCUAAGGAGAAGUCUGCGGGUUCGAGUCCCGUACGGAACG has a yeast fitness of 0.632.
With GUUCCGUUGGCGUAAUGGUACCGCGUCUCCCUCGUAAGGAGAAGACUGCGGGUUCGAGUCCCGUACGGAACG the yeast fitness was 0.577.
Work on GUUCCGUUGGCGUAAUGGUAACGCGUAUCCCUCCUAAGGAGAAGACUGCGGGUUCGAGUCCCGUACGGCACG yielded a yeast fitness of 0.875.
GUUCCGUUGGCGUAAUGGUAACACGUCUCCCUCCUAAGGAGAAGACUGCGGGUUCGAGUCCCGUACGGUACG gave a yeast fitness of 0.726.
For GUUCCGUUGGCGUAAUGGCAACGCGUCUCCCCCCUAAGGAGAAGACUGCGGGUUCGAGUAACGUACGGAACG, the yeast fitness was 0.731.
Work on GUUCCGUUGGCGUAAUGGUAACGGGUCUCCCUCCUAAGGAGAAGACUGUGGGUUCGAGUCACGUACGGAACG yielded a yeast fitness of no more than 0.5.
For GUUCCGUUGGCGUAAUGGUAACGCGUCUACAUCCUAAGGCGAAAACUGCGGGUUCGAGACCCGUACGGAACG, the yeast fitness was 0.682.
GUUCCGUUGGCGUAAUGGUAACGGGUCACCAUCCUAAGGAGAAGACUGCGGGUUCGAGUCCCGUACGGAACG showed a yeast fitness of no more than 0.5.
GUUCCGUUGGCGUACUGGUAGCACGUUUCCCUCCUAAGGAGAAGACUGCGGGUUCGAGUCCCGUACGGAACG gave a yeast fitness of no more than 0.5.
Work on GUUACGUUGGCGUAAUGGUAACGCGUAUCCCUCCUAAGGAGAAGACUGCGGGUUCGAGUCCCGUACGGAACG yielded a yeast fitness of 0.798.
GUUCCGUUGGCGUAAUGGUAACGCGUCUCCCUCCUAAGGAGAAGACUGCGGGUUGGAGUCCCGUACGAAACG showed a yeast fitness of 0.604.
In the case of GUUCAGUUGACGUAAUGGUAACGCGUCUCCCUCCUAAGAAGAAGACUGCGGGGUCGAGUCCCGUACGGAACG, the yeast fitness is reported as no more than 0.5.
With GUUCCGUUGGCGUAAUGGUAACACGUCUCACUCCUAGGGAGAAGACUGCGGGUUCGAGUCCCGUACGGAACG the yeast fitness was no more than 0.5.
Variant GUUCCAUUUGUGUAAUGGUAACGCGUCUCCCUCCUAAGGAGAAGACUGCGGGUUCGAGUCCCGUACGGACCG has a yeast fitness of 0.533.
For GUUCCGUUGGCGUAAUGGUAACGCGACUCCCUCUUAAGGAGAAGACUGCAGGUUCGAGUCCCGUACGGUACG, the yeast fitness was no more than 0.5.
Variant GUUCCGUUGGCGUAAUGGUAACACGUCUCCAUCCUAAGGAGAAGACUGCGGGUUCGAGUCCCGUACGGAACG has a yeast fitness of 0.644.
For GUUCCGUUGGCGUAAUGGUAACGCGUCUCCCUCCUAAGGAGAACACUGCGGGUUCGAGUCCCAUACGGAACG, the yeast fitness was 0.83.
GUUCCGUUGGCGUAUUGGUAACGCGUCUCGCUCUUAAGGAGAAGACUGCGGGUUCGAGUCCCGUAUGGACCG showed a yeast fitness of 0.511.
GUUCCGUUGGCGUAAUGGUAACGCGUCUCCCUCCUAAGGAGGAGGCUGCGGGUUCGAGUCCCGUUCGGAACG showed a yeast fitness of 0.635.
For GUUCCGUUGGCGUAUUGGUACCGCGUCUCCCUCCUAAGGAGAAGACUGCGGAUUCGAGUCCCGUACGGAACG, the yeast fitness was no more than 0.5.
With GUUCCGUUGGCGUAAUGGUAACGCGUCUCCCUCCUAAGGAGAAGACUGCGGGUUCGACUCCCGUACGUAACG the yeast fitness was 0.75.
In the case of GUUCCGUUGGCGUAAUGGUAACGCAUCUCCCUCAUAAGGAGAAGACUGCGGGUUCGAGUCCCGUUCGGAACG, the yeast fitness is reported as 0.616.
Variant GUUCCGUUGGCGUAAUGGUAACGCGUCUCCUUCAUAAGGGGAAGACUGCGGGUUCGAGACCCGUACGGAACG has a yeast fitness of 0.566.
Work on GUUCCAUUGGCGUAAUGGUAACGCGUCUCCCACCUAAGGAGAAGUCUGCGGGUUCGAGUCCCGUACGGCACG yielded a yeast fitness of 0.565.
With GUUCCGUUGGCGUAAUGGUAUCGCGUCUCCCUCCUAAGGAGAAGACUGCGGGUUCGAGUUCCGUACGGAACG the yeast fitness was 0.584.
Work on GUUCAGUUGGCGUAAUGGUAACGUCUCUCGCUCCUAAGGAGAAGACUGCCGGUUCAAGUCCCGUUCGGAACG yielded a yeast fitness of no more than 0.5.
For GUUCCGUUGGCGUAUUGGUAACGCGUCUCCCUCAUAAGCCGAAGACUGCGGGUUCCAGUCGGGUACGCAACG, the yeast fitness was 0.533.
GUUCCGUUGGCGUAAUGGUAACGCGUCACCCUCCUUAGGAGAAGACUCCGGGUUCGAGUCCCGUACGGAACG gave a yeast fitness of no more than 0.5.
GUGCCGUUGGCGUAGUGGUAGCGCGCCUGUCUCCUAAGGAGAAGACUGUGGGUUCGUGUCCCGUACGGAACG showed a yeast fitness of no more than 0.5.
GUUCCGUUGGCCUAAAGGUAACGCGUGUCCCUCCUGAGGAGAAGAUUGCGGGUUCGAGUCUAGUACGAAACG showed a yeast fitness of no more than 0.5.
Work on GUUCCGUUGGCGUAAUGGUAACGCGUCUCCCUCCUAAGGAGAAGAAUGCGGGUUGGAGUCCCGUACUGAACG yielded a yeast fitness of 0.699.
For GUUCCGUAGGCGUAAUGGUAACGCGUCUGCCUCCUAAGGGGAAGACUGCGGGUUCGAGUCCCGUACGGAGCG, the yeast fitness was no more than 0.5.
In the case of GUUCCGUUGGCGUAAUGGUAACGCGUCUCCCUCCUAAGGAGUAGACUGCGGGUUAGAGUCCCGUACGGAACG, the yeast fitness is reported as 0.584.
Work on GUUCCGUGGGCGUAAUGGUAACGCGUCUCGCUGCUAAGGAGAAGACUGCGGGUUCGAGUCACGUACGGUACG yielded a yeast fitness of no more than 0.5.
With GUUCCGUUCGCGUAAUGGUAACGCGUCAACCUCCGAAGGAGAAGACUGCGGGUUCGAGUCCCGUACGGAACG the yeast fitness was no more than 0.5.
GUGCCGUUGGCGUAAUGGUAACGCGUCUCCCUCCUAAGGAGAAGACUGCGGGUUCGAGUCCCGUACGUAACG showed a yeast fitness of 0.808.
In the case of GUUCCGUUGGCGUAAUGGUAACGCGUCUCCCUGGCAAGGAGAAGAUUGCGGGUUCGAGUCCCGUACGGAACG, the yeast fitness is reported as no more than 0.5.
In the case of GUUCCGUUGGCGUAAUCGUAACGCGUCUCCCUCCUAAGGAGAAGAAUGCGGGUUCGAGUCCCGUACGGAACG, the yeast fitness is reported as 0.609.
For GUUACGUUGGCGUAAUGGUAACACGUCACCCUCCUAAGGAGAAGACUGCGGGUUCGGGUCCCGUACGGAACG, the yeast fitness was no more than 0.5.
Work on GAUCCGUUAGCGUAAUGGUAACGCGUCUCCCUCCUAGGGAGAAGACUGCGGGUUCGAGUCCCGUCCGGAACG yielded a yeast fitness of no more than 0.5.
Variant GUUCCGUGGGCGUAAUGGUAACGCGUCUCCCUACUAAGGAGAAGACUGUGGGUUCGAGUCCCGUAUGGAACG has a yeast fitness of 0.609.
For GUUCCGUUGGCGUAAUGGUAACGCGACACCUUCCUAAGGAGAAGACUGCGGGUUUGAGUCCCGUAGGGAACG, the yeast fitness was no more than 0.5.
GUUACGUUGGCGUAAUGGUAACGCGUCUCCCUCCUAAGGAGAAGACUACGGGUUCGAGUCCCGUACGGAACG showed a yeast fitness of 0.964.
GUUCCGUUGGCGUAAUGGUAACGGGUCUCCCUCCUAACGAGAAGAAUGCGGGCUCGAGUCGCGUACGGAACG showed a yeast fitness of no more than 0.5.
With GUUCCGUUGGCGUACUGGUAACGAGUCUCCCUCCUAAGGAGAAGACUGCGGGUUCGAGCCCUGUACGGAACG the yeast fitness was no more than 0.5.
GUUCGGUUGGCGUAAUGGUAACGCGUCUCCCUCCUAACGAGAAGACGGCGGGUUCGAGUCCUGUACGGAACG showed a yeast fitness of no more than 0.5.
For GUUCCGUUGGCGUAAUGGUAACGCGUCUCCCUGCUAAGGAGAAGACUGCGGGUUCGCGUCCCGUACGGAACG, the yeast fitness was no more than 0.5.
With GGUCCGUUGGCGUAAUGGUAACGGGUCUGCAUCCUAAGGAGAAGACUGCGGGUUCGAGUCCCGUACGGAACG the yeast fitness was no more than 0.5.
GUUCCGUUAGGGUAAUGGUAACGCGUCUCCCUCCUAAGGAGAAGACUGCGGGUCGGAGUCCCCUACCGAACG gave a yeast fitness of no more than 0.5.
In the case of GUUCCGUUGGCGUAAUGGUAACGCGUGUCCUUCCUAAGGAGAAGACUGCGGGCUCGAGUCCCGUAAGGAACG, the yeast fitness is reported as no more than 0.5.
In the case of GUUCCGUUGGCGUAAUGCUAACGCGUCUCCCUCCUACGGAGAAGACUGGGGGUUCGAGUCCCGUACGGAACG, the yeast fitness is reported as 0.663.
GUUCGGUUGGCGUAAUGGUAAAGCGUCUCCCUCCUAAGGAGCAGACUGCGGGUUCGAGUCCCGUACGGAACG showed a yeast fitness of no more than 0.5.
Variant GUUCCGUUGGCGUAGUGGUAACGCGUCCCUCUCCUAAGGAGAAGACUGCGGGUUCGAGUCCCGUACGGUACG has a yeast fitness of 0.633.
GUUCCGUUGGCGUAAUGGUAACGCGUCUCCCUCCUAAGGAGAAGACUGCGGGUUCGAGUUCCCUACGGAACG gave a yeast fitness of 0.572.
GUUCCGUUGGCGUAAUGGUAACGCGUCUCCCUACUAAGGAGAAGACUGGGGGUUCGAGUCCCGUACCGAACG gave a yeast fitness of 0.548.
For GUUCUGUUGGUGUAAUGGUAACGCGUCUCCCUCCUAAGGAGAAGACUGCGGGGUCAAGUCUCGUACGGAACG, the yeast fitness was no more than 0.5.
Work on GUUGCGUUGGCGUAAUGGUAACGCGUCUCCCUCCUAAGGAGAAGACUGCGGGUUCGAGUCUCGUACGGAACG yielded a yeast fitness of 0.935.
With GGUCAGUUGGCGUAAUGGUAACACGUCCCCCUCCUAAGGAGAAGACUGCGGGUUCGAGCGCCGUACGGAACG the yeast fitness was no more than 0.5.
For GUUCCGUUGGCGUAAUGGUAACGCGUCUGCCUCCUAAGGAGAAGACUGCGGGUUCGAGUGCCGUACGGAACG, the yeast fitness was 0.851.
Variant GUUCCCUUGGCGUAAUGGUAACGCAUCUCCCUCCUAAGGAGAAGACUGCGGGUUCGAGUCCCGUACGGAACG has a yeast fitness of 1.17.
Work on GUUCCGUUGGCGGAAUGGUAACGCGUCUCCCUCCUAAGGAGAAGACAGCGGGUUCGAGUCCCGUACGAAACG yielded a yeast fitness of 0.737.
Variant GUUCCGUUGGCGUAAUGGUAACGUGUCUCCUUCCUAAGGAGGAGACUGCGGGUUCGAGUCCCGUACGGAACG has a yeast fitness of 0.574.
GUUCCGUUGGCGUAAAGGUAACGCGUCUCCCUUCUAACGAGAAGACUGCGGGUUCGAGUCCCGUACGGAACG gave a yeast fitness of 0.625.
Variant GUUCCGUUGGCGUAAUGGUAACGCGUCUUCCUCCUAAGGAGAAGACUGCGGGUUCGAGUCCCAUACGGAACG has a yeast fitness of 0.803.
